Activity calls are given as the source filed them. The calls are words filed in the database; no cut-off is given here.
Assays:
[1] = molecular target: T1, TGF-beta receptor type-1 (Rattus norvegicus) (UniProt P80204); experiment: Inhibition of TGFbeta1 receptor in TGFbeta1-stimulated Sprague-Dawley rat cardiac fibroblasts assessed as reduction in fibronectin expression at 50 uM measured after 12 hrs by Western blot analysis
T1 sequence (whole entry): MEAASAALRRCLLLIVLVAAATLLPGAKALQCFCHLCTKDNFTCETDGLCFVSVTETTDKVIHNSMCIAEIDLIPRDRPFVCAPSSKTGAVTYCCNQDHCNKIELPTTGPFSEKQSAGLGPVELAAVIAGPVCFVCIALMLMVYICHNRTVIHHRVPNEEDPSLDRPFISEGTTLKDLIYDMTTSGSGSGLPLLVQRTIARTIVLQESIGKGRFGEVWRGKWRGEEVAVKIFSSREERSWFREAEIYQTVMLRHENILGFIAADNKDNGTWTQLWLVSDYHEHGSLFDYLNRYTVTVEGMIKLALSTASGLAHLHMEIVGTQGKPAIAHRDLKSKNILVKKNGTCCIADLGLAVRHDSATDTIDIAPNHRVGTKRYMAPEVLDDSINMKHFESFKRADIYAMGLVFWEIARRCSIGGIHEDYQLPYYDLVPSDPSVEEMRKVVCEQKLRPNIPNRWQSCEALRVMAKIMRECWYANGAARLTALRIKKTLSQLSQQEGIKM
Summary of the method: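 Screen in primary rat cardiac fibroblasts: compounds at 50 µM or 10 µM given with 10 ng/mL TGFβ1 for 12 h. FN measured by Western blot with GAPDH loading control and densitometry. N=3 independent experiments.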

[2] = molecular target: T1, TGF-beta receptor type-1 (Rattus norvegicus); experiment: Inhibition of TGFbeta1 receptor in TGFbeta1-stimulated Sprague-Dawley rat cardiac fibroblasts assessed as reduction in fibronectin expression at 10 uM measured after 12 hrs by Western blot analysis relative to control
Summary of the method: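 Primary rat cardiac fibroblasts (passages 2–4, 3×10^5 per well) treated with compound plus 10 ng/mL TGFβ1 for 12 h; tested at 2.5, 5 and 10 µM. Lysates run on 10% SDS-PAGE (30 µg protein), probed for FN, α-SMA and collagen I/III, and quantified by densitometry against GAPDH. N=3 independent experiments.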

Row | SMILES | fibronectin reduction (active/not active) [1] | fibronectin reduction verdict (active/not active) [2]
1 | C=C(C)[C@@H]1C[C@@H](OC(C)C)/C(C)=C/CCC2=C[C@@H]1OC2=O | inactive | inactive
2 | C=C(C)[C@@H]1C/C=C(\C)[C@H](O)CCC2=C[C@@H]1OC2=O | Active | –
3 | C=C(C)[C@@H]1C[C@@H](N2CCCC2)/C(C)=C/CCC2=C[C@@H]1OC2=O | inactive | inactive
4 | C=C(C)[C@@H]1C/C=C(\C)[C@H](OC(=O)c2cccnc2Cl)CCC2=C[C@@H]1OC2=O | Active | Active
5 | C=C(C)[C@@H]1CC/C(C)=C/CCC2=C[C@@H]1OC2=O | Active | –
6 | C=C(C)[C@@H]1C[C@@H](N2CCOCC2)/C(C)=C/CCC2=C[C@@H]1OC2=O | inactive | inactive
7 | C=C(C)[C@@H]1C/C=C(\C)[C@@H](O)CCC2=C[C@@H]1OC2=O | Active | –
8 | C=C(C)[C@@H]1CC/C(C)=C/CC[C@@H](C(=O)OC)CC1=O | inactive | inactive
9 | C=C(C)[C@@H]1C/C=C(\C)[C@H](N=[N+]=[N-])CCC2=C[C@@H]1OC2=O | Active | –
10 | C=C(C)[C@@H]1C/C=C(\C)[C@H](OC(C)=O)CCC2=C[C@@H]1OC2=O | Active | –
11 | C=C(C)[C@@H]1C[C@@H](OC=O)/C(C)=C/CCC2=C[C@@H]1OC2=O | inactive | inactive
12 | C=C(C)[C@@H]1C/C=C(\C)[C@H](Cl)CCC2=C[C@@H]1OC2=O | Active | Active
13 | C=C(C)[C@@H]1C/C=C(\C)[C@H](OC(=O)c2cccs2)CCC2=C[C@@H]1OC2=O | Active | –
14 | C=C(C)[C@@H]1CC/C(C)=C/CC[C@@H](C(=O)OCC)CC1=O | inactive | inactive
15 | C=C(C)[C@@H]1C/C=C(C)/C(=N\OC(=O)c2ccco2)CCC2=C[C@@H]1OC2=O | inactive | inactive
16 | C=C(C)[C@@H]1C/C=C(\C)[C@H](OC(=O)c2ccc(C(F)(F)F)cc2)CCC2=C[C@@H]1OC2=O | Active | –
17 | C=C(C)[C@@H]1C/C=C(\C)[C@H](OCC)CCC2=C[C@@H]1OC2=O | Active | –
18 | C=C1CC[C@@H](C(=C)C)[C@@H]2C=C(CC[C@H]1F)C(=O)O2 | Active | –
19 | C=C(C)[C@@H]1C/C=C(\C)[C@H](OC)CCC2=C[C@@H]1OC2=O | Active | –
20 | C=C(C)[C@@H]1C[C@@H](OC)/C(C)=C/CCC2=C[C@@H]1OC2=O | inactive | inactive
21 | C=C(C)[C@@H]1C/C=C(\C)[C@H](OC(=O)c2cc(C(F)(F)F)cc(C(F)(F)F)c2)CCC2=C[C@@H]1OC2=O | Active | Active
22 | C=C(C)[C@@H]1CC[C@]2(C)O[C@@H]2CCC2=C[C@@H]1OC2=O | Active | –
23 | C=C(C)[C@@H]1C/C=C(\C)[C@H](F)CCC2=C[C@@H]1OC2=O | Active | –
24 | C=C(C)[C@@H]1C/C=C(\C)[C@H](O[N+](=O)[O-])CCC2=C[C@@H]1OC2=O | Active | –
